Test results: ChEMBL document CHEMBL1909543, “Synthesis and biological evaluation of thio-benzodiazepines as novel small molecule inhibitors of the p53-MDM2 protein-protein interaction” (Eur J Med Chem, 2011)

Key:
SAOS-2 = assay: Antitumor activity against p53 deficient human Saos2 cells after 72 hrs by MTT assay; assay type: functional, cell-based; settings: SAOS-2, 72 h
Summary of the method: (§1)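 Cells seeded at 5-6 × 10⁴ per well and cultured 24 h, then exposed to a range of compound concentrations in triplicate wells; vehicle control 0.1% DMSO. After 72 h, MTT (5 mg/mL solution) added, plate shaken 1 min, then incubated 4 h at 37 °C. Formazan dissolved in DMSO and absorbance read at 570 nm. Drug-free wells served as blanks. IC50 = 50% growth inhibition.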

[1] = biological target: Tumour suppressor p53/oncoprotein Mdm2 (Homo sapiens, UniProt Q00987); assay: Inhibition of Mdm2-p53 protein interaction preincubated for 1 hr by fluorescence polarization assay
Chain of Tumour suppressor p53/oncoprotein Mdm2 (P04637 whole entry): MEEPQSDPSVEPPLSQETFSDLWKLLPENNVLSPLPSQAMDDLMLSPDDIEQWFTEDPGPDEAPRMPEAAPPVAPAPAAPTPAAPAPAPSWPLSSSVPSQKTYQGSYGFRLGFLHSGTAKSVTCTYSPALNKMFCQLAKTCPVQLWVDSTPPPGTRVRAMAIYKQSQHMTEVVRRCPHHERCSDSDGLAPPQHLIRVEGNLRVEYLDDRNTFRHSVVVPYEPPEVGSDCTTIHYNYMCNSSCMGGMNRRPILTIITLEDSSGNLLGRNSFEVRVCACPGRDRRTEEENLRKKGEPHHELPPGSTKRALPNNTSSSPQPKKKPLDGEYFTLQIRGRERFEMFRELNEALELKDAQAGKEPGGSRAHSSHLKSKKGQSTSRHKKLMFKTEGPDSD
Chain of Tumour suppressor p53/oncoprotein Mdm2 (Q00987 whole entry): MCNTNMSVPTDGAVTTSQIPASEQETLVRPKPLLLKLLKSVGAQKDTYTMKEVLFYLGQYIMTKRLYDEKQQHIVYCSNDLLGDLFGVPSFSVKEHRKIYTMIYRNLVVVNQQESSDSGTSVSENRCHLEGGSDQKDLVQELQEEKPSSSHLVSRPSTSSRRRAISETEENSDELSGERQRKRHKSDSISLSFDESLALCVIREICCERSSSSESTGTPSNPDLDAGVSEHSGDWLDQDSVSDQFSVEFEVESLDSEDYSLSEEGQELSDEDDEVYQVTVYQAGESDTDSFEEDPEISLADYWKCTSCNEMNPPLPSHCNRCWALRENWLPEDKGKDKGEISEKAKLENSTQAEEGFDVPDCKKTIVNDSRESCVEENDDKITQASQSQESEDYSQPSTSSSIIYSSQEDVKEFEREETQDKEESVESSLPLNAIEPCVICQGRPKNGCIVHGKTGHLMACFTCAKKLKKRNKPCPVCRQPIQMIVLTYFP

U2OS [2] = assay: Antitumor activity against human U2OS cells expressing wild type p53 after 72 hrs by MTT assay; assay type: functional, cell-based; summary of the method: as §1
U2OS [3] = assay: Ratio of nutlin-3a IC50 to compound IC50 for human U2OS cells expressing wild type p53; assay type: functional

COC(=O)C(c1ccc(Cl)cc1)N1C(=O)c2ccc(NCc3ccc(Br)cc3)cc2NC(=S)C1c1ccc(Cl)cc1 (configuration not stated)
IC50 (SAOS-2): 13.8 µM | Ki [1]: > 100 µM | IC50 (U2OS [2]): 14.7 µM

COC(=O)C(c1ccc(Cl)cc1)N1C(=O)c2ccccc2NC(=O)C1c1ccc(Cl)cc1 (configuration not stated)
IC50 (SAOS-2): 5.58 µM | Ki [1]: 10.6 µM | IC50 (U2OS [2]): 13.9 µM

COC(=O)C(c1ccc(Cl)cc1)N1C(=O)c2ccccc2NC(=S)C1c1ccc(Cl)cc1 (configuration not stated)
IC50 (SAOS-2): 6.55 µM | Ki [1]: 0.52 µM | IC50 (U2OS [2]): 13.7 µM

CCCNc1ccc2c(c1)NC(=S)C(c1ccc(Cl)cc1)N(C(C(=O)OC)c1ccc(Cl)cc1)C2=O (configuration not stated)
IC50 (SAOS-2): 12.4 µM | Ki [1]: 1.02 µM | IC50 (U2OS [2]): 91.2 µM

COC(=O)C(c1ccc(Cl)cc1)N1C(=O)c2ccc(NCc3ccccc3)cc2NC(=S)C1c1ccc(Cl)cc1 (configuration not stated)
IC50 (SAOS-2): 17.8 µM | Ki [1]: 2.26 µM | IC50 (U2OS [2]): > 100 µM

COC(=O)C(c1ccc(Cl)cc1)N1C(=O)c2ccc(NCc3ccc(Cl)cc3)cc2NC(=S)C1c1ccc(Cl)cc1 (configuration not stated)
IC50 (SAOS-2): 13.3 µM | Ki [1]: > 100 µM | IC50 (U2OS [2]): 20.9 µM

COC(=O)C(c1ccc(Cl)cc1)N1C(=O)c2ccc(NCC(C)(C)C)cc2NC(=S)C1c1ccc(Cl)cc1 (configuration not stated)
IC50 (SAOS-2): 2.19 µM | Ki [1]: > 100 µM | IC50 (U2OS [2]): 18 µM

COC(=O)C(c1ccc(Cl)cc1)N1C(=O)c2ccc(NCC(C)C)cc2NC(=S)C1c1ccc(Cl)cc1 (configuration not stated)
IC50 (SAOS-2): 15.7 µM | Ki [1]: 0.32 µM | IC50 (U2OS [2]): > 100 µM

CCCCCNc1ccc2c(c1)NC(=S)C(c1ccc(Cl)cc1)N(C(C(=O)OC)c1ccc(Cl)cc1)C2=O (configuration not stated)
IC50 (SAOS-2): 20.7 µM | Ki [1]: 15 µM | IC50 (U2OS [2]): > 100 µM

CCCCNc1ccc2c(c1)NC(=S)C(c1ccc(Cl)cc1)N(C(C(=O)OC)c1ccc(Cl)cc1)C2=O (configuration not stated)
IC50 (SAOS-2): 27.9 µM | Ki [1]: 49.6 µM | IC50 (U2OS [2]): > 100 µM

COC(=O)C(c1ccc(Cl)cc1)N1C(=O)c2ccc(NCC3CC3)cc2NC(=S)C1c1ccc(Cl)cc1 (configuration not stated)
IC50 (SAOS-2): 19 µM | Ki [1]: 3.43 µM | IC50 (U2OS [2]): > 100 µM

COC(=O)C(c1ccc(Cl)cc1)N1C(=O)c2ccc(NCc3ccc(C(F)(F)F)cc3)cc2NC(=S)C1c1ccc(Cl)cc1 (configuration not stated)
IC50 (SAOS-2): 2.87 µM | Ki [1]: 5.34 µM | IC50 (U2OS [2]): 1.06 µM | Ratio IC50 (U2OS [3]): 23

COC(=O)C(c1ccc(Cl)cc1)N1C(=O)c2ccc(NCC3CCCCC3)cc2NC(=S)C1c1ccc(Cl)cc1 (configuration not stated)
IC50 (SAOS-2): 72.2 µM | Ki [1]: > 100 µM | IC50 (U2OS [2]): > 100 µM

COC(=O)C(c1ccc(Cl)cc1)N1C(=O)c2ccc(NCc3ccc4ccccc4c3)cc2NC(=S)C1c1ccc(Cl)cc1 (configuration not stated)
IC50 (SAOS-2): 91.7 µM | Ki [1]: > 100 µM | IC50 (U2OS [2]): > 100 µM

COC(=O)C(c1ccc(Cl)cc1)N1C(=O)c2ccc(NCc3ccc(OC)cc3)cc2NC(=S)C1c1ccc(Cl)cc1 (configuration not stated)
IC50 (SAOS-2): 88.1 µM | Ki [1]: > 100 µM | IC50 (U2OS [2]): > 100 µM

COC(=O)C(c1ccc(Cl)cc1)N1C(=O)c2ccc(NCc3ccsc3)cc2NC(=S)C1c1ccc(Cl)cc1 (configuration not stated)
IC50 (SAOS-2): 3.37 µM | Ki [1]: > 100 µM | IC50 (U2OS [2]): > 100 µM

COC(=O)C(c1ccc(Cl)cc1)N1C(=O)c2ccc(NCc3ccc(F)cc3)cc2NC(=S)C1c1ccc(Cl)cc1 (configuration not stated)
IC50 (SAOS-2): 9.81 µM | Ki [1]: 1.71 µM | IC50 (U2OS [2]): 30.6 µM

COC(=O)C(c1ccc(Cl)cc1)N1C(=O)c2ccc(NCc3ccco3)cc2NC(=S)C1c1ccc(Cl)cc1 (configuration not stated)
IC50 (SAOS-2): 11.3 µM | Ki [1]: 43.1 µM | IC50 (U2OS [2]): 48.5 µM

COc1ccc(C2=N[C@@H](c3ccc(Cl)cc3)[C@@H](c3ccc(Cl)cc3)N2C(=O)N2CCNC(=O)C2)c(OC(C)C)c1 [NUTLIN-3]
IC50 (SAOS-2): 54.4 µM | IC50 (U2OS [2]): 24.6 µM
